Measurements gathered from unrelated publications.
Compare with care: the assays were run in different laboratories.

| Compound | target or system | test | system | conditions | endpoint | result |
| --- | --- | --- | --- | --- | --- | --- |
| N#Cc1c(-c2ccc(Cl)cc2Cl)c(C(N)=S)c(N)n(N)c1=O | Enterobacter cloacae | microbial growth, well diffusion | ATCC23355 | 500 µg/mL | inhibition zone | 18 mm |
| CC#CCOc1ccc(/C=C/c2cc(OC)cc(OC)c2-c2cnnn2C(=O)NC(C)C)cc1 | RAW264.7 | NO release, inhibitor, Griess |  | 10 µM, LPS-stimulated | inhibition | 78.7% |
| CN(Cc1ccc(C2(C(F)(F)F)CC2)cc1)Cc1cccc2ccccc12 | Trichophyton mentagrophytes | microbial growth, disc diffusion | ATCC18748 | 0.512 µg/mL, 72 h | inhibition zone | ≥ 55 mm |
| O=C1C(NCCc2ccc(O)cc2)=CC2=NCCc3c[nH]c1c32 | Babesia divergens | parasite growth, SYBR Green |  | 60 h, blood stage | IC50 | 404 nM |
| C#CCOc1ccc(/C=C/c2cc(OC)cc(OC)c2-c2cnnn2C(=O)NCCc2ccccc2)cc1 | RAW264.7 | NO release, inhibitor, Griess |  | 10 µM, LPS-stimulated | inhibition | 50.4% |
| O=C(c1ccc(Oc2ccc(OCc3ccccc3)cc2)c([N+](=O)[O-])c1)C(Cl)Cl | NCI-H1299 | cell growth or viability, MTT |  | 2.5 µM | inhibition | 86.4% |
| C=CC(=O)NC1CCN(c2ncc3ncnc(Nc4ccc(Oc5ccc6c(c5)ncn6C)c(C)c4)c3n2)CC1 | COR-L279 | cell growth or viability |  |  | EC50 | 7.54 nM |
| C#CCOc1ccc(/C=C/c2cc(OC)cc(OC)c2-c2cnnn2C(=O)NCCC)cc1 | RAW264.7 | NO release, inhibitor, Griess |  | 10 µM, LPS-stimulated | inhibition | 94.2% |
| COc1cccc2c1C(=O)c1c(O)c3c(c(O)c1C2=O)C[C@@](O)(C(=O)CO)C[C@@H]3O[C@H]1C[C@H](N)[C@H](O)[C@H](C)O1 | NCI-H1299 | cell growth or viability, MTT |  | 2.5 µM | inhibition | 95.7% |
| CN(Cc1ccc(C(C)(C)C)cc1)Cc1cccc2ccccc12 | Trichophyton mentagrophytes | microbial growth, disc diffusion | ATCC18748 | 0.004 µg/mL, 72 h | inhibition zone | 34 mm |
| O=C(c1ccccc1)c1ccc(Oc2ccc(C(=O)C(Cl)Cl)cc2[N+](=O)[O-])cc1 | NCI-H1299 | cell growth or viability, MTT |  | 2.5 µM | inhibition | 85.3% |
| Cc1ccc(-c2cc(C(F)(F)F)nn2-c2ccc(S(N)(=O)=O)cc2)cc1 | RAW264.7 | NO release, inhibitor, Griess |  | 10 µM, LPS-stimulated | inhibition | 35.2% |
